Measured values published in ChEMBL document CHEMBL1131013, “Synthesis and evaluation of analogues of the partial agonist 6-(propyloxy)-4-(methoxymethyl)-beta-carboline-3-carboxylic acid ethyl ester (6-PBC) and the full agonist 6-(benzyloxy)-4-(methoxymethyl)-beta-carboline-3-carboxylic acid ethyl ester (Zk 93423) at wild type and recombinant GABAA receptors” (J Med Chem, 1998).

Key:
[1] = target: GABA-A receptor; anion channel; experiment: Displacement of [3H]flunitrazepam from GABA-A Benzodiazepine receptor of rat brain cortical membranes; format: cell membranes, Membrane
Outline: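 Rat cerebral cortex homogenized in 50 mM Tris-citrate, pH 7.4, and washed by centrifugation (20000g). […] Nonspecific binding with 10 μM Ro15-1788. Ended by vacuum filtration. IC50 estimated from at least six inhibitor concentrations; mean ± SEM of at least three determinations.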

[2] = target: GABA-A receptor; alpha-6/beta-3/gamma-2 (Homo sapiens, UniProt P18507+P28472+Q16445); experiment: Binding affinity measured using LtK- cell membranes expressing Gamma-aminobutyric acid A receptor alpha-6-beta-3-gamma-2
Sequence of GABA-A receptor; alpha-6/beta-3/gamma-2 (Q16445 whole entry, one chain of several): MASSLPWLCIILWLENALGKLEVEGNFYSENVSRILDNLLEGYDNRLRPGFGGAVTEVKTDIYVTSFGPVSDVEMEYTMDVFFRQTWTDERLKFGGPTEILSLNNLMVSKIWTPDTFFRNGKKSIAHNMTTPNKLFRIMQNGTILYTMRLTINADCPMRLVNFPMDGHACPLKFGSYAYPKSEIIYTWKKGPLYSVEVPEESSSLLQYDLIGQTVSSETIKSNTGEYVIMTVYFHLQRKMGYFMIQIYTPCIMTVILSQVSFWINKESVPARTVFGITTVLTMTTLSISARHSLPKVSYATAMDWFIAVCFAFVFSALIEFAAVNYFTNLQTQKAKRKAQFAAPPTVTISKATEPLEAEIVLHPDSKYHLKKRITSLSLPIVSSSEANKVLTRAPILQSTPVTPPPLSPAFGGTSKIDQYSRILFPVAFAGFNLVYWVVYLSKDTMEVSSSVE
Outline: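 Ltk- cells expressing human α6β3γ2, scraped into PBS and resuspended in 10 mM KH2PO4/100 mM KCl pH 7.4. 1 h at 4 °C to equilibrium, filtration, scintillation counting.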

[3] = target: T1, GABA-A receptor; alpha-5/beta-3/gamma-2 (Homo sapiens, UniProt P18507+P28472+P31644); experiment: Binding affinity measured using LtK- cell membranes expressing Gamma-aminobutyric acid A receptor alpha-5-beta-3-gamma-2
T1 sequence (P18507 whole entry): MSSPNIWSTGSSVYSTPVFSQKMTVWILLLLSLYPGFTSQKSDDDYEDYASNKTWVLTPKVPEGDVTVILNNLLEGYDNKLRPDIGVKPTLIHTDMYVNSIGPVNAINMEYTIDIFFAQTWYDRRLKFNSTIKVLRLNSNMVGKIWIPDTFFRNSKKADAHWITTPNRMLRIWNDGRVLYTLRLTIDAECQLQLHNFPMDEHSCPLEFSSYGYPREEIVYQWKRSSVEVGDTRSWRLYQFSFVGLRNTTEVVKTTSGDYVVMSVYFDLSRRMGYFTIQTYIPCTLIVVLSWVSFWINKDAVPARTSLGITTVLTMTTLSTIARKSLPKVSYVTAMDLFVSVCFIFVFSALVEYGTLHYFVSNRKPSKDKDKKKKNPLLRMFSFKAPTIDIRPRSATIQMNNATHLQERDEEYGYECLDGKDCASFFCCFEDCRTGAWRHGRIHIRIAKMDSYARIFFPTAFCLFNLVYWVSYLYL
T1 sequence (P28472 whole entry): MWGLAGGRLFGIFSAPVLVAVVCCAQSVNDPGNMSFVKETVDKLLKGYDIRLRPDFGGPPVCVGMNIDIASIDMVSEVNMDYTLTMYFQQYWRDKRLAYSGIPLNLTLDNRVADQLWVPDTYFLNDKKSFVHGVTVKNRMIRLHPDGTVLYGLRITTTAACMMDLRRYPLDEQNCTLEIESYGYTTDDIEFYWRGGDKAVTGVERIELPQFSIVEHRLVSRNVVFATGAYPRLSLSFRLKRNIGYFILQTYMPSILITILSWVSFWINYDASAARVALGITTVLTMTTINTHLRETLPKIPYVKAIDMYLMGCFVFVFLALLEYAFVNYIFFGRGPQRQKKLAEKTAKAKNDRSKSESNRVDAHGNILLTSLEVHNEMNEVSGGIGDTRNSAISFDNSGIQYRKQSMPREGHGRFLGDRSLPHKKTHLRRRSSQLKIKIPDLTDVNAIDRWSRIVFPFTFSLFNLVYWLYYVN
T1 sequence (P31644 whole entry): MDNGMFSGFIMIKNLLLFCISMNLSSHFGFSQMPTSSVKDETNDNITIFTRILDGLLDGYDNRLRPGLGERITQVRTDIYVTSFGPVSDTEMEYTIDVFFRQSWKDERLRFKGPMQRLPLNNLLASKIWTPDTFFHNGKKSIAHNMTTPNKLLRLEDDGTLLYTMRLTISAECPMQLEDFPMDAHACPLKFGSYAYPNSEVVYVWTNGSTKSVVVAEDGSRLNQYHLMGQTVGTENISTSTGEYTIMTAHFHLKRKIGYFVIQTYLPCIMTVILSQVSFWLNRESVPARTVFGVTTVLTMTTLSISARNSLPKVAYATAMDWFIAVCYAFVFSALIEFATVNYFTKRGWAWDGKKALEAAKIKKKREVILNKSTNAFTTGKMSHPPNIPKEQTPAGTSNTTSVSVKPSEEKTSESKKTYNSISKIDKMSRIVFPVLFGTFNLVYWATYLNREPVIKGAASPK

[4] = target: T2, GABA-A receptor; alpha-1/beta-3/gamma-2 (Homo sapiens, UniProt P14867+P18507+P28472); experiment: Binding affinity measured using LtK- cell membranes expressing GABA alpha-1-beta-3-gamma-2 receptor
T2 sequence (P14867 whole entry): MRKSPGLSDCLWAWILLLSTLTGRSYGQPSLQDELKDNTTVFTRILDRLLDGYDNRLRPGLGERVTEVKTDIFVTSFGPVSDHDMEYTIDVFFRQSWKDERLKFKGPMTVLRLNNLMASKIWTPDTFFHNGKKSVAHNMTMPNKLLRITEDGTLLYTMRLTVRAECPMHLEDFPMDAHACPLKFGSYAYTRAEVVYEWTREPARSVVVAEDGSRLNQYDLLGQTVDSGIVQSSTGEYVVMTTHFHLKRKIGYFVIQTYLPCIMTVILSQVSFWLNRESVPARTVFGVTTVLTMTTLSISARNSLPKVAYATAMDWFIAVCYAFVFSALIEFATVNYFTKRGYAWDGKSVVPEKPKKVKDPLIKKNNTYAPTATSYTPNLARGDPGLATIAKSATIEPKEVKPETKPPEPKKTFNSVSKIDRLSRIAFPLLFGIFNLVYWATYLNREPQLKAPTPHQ
T2 sequence (P18507 whole entry): T1 sequence (P18507 whole entry)
T2 sequence (P28472 whole entry): T1 sequence (P28472 whole entry)

[5] = target: T3, GABA-A receptor; alpha-3/beta-3/gamma-2 (Homo sapiens, UniProt P18507+P28472+P34903); experiment: Binding affinity measured using LtK- cell membranes expressing GABA alpha-3-beta-3-gamma-2 receptor
T3 sequence (P18507 whole entry): T1 sequence (P18507 whole entry)
T3 sequence (P28472 whole entry): T1 sequence (P28472 whole entry)
T3 sequence (P34903 whole entry): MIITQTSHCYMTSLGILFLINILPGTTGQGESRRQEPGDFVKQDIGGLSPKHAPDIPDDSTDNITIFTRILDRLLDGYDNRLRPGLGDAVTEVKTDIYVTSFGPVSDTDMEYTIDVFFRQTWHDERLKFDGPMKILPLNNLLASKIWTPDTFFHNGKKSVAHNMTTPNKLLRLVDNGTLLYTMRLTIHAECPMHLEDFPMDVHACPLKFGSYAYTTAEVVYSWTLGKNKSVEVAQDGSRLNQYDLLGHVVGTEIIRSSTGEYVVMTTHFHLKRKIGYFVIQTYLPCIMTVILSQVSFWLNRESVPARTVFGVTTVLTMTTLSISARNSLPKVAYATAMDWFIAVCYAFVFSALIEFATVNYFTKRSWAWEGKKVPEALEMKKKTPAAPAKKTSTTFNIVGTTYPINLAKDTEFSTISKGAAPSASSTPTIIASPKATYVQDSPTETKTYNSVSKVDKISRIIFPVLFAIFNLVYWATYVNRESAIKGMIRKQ

[6] = target: T4, GABA-A receptor; alpha-2/beta-3/gamma-2 (Homo sapiens, UniProt P18507+P28472+P47869); experiment: Binding affinity measured using LtK- cell membranes expressing GABA alpha-2-beta-3-gamma-2 receptor
T4 sequence (P18507 whole entry): T1 sequence (P18507 whole entry)
T4 sequence (P28472 whole entry): T1 sequence (P28472 whole entry)
T4 sequence (P47869 whole entry): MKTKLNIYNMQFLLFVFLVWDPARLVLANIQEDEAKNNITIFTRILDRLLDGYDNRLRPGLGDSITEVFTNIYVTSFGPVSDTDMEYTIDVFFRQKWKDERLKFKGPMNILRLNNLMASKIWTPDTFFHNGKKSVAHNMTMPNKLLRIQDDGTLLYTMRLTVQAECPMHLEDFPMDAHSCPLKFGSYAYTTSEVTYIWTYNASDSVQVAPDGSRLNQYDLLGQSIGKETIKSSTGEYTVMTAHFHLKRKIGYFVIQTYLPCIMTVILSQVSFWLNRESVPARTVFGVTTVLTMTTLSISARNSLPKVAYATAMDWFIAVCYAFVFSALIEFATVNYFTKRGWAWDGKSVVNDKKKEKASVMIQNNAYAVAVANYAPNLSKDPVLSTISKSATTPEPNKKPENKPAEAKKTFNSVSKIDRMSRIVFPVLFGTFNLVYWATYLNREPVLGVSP

SMILES	IC50 [1] [nM]	Ki [2] [nM]	Ki [3] [nM]	Ki [4] [nM]	Ki [5] [nM]	Ki [6] [nM]
CCCOc1ccc2[nH]c3cnc(N)c(COC)c3c2c1	697	> 3000	380	45	700	540
CCCCCCCCOc1ccc2c(c1)c1c(COC)c(C(=O)OCC)ncc1n2C	> 1000	> 3000	> 3000	> 3000	> 3000	> 3000
CCOC(=O)c1cc2c3cc(OCc4ccccc4)ccc3n(C)c2cn1	> 5000	–	–	–	–	–
CCCOc1[nH]cc2nc3ccc(OCc4ccccc4)cc3c-2c1COC	63.8	–	–	–	–	–
CCOc1[nH]cc2nc3cc(OC)c(OC)cc3c-2c1CC	–	> 300	> 300	> 300	> 300	> 300
Cc1ccc(-c2nc3ccc(C)cn3c2CC(=O)N(C)C)cc1 [ZOLPIDEM]	–	> 10000	> 10000	–	–	–
CC(C)CCOc1cc2c3ccccc3nc-2c[nH]1	–	> 10000	> 3000	350	> 3000	> 3000
CCOC(=O)c1[nH]cc2nc3ccc(OCc4cccc5ccccc45)cc3c-2c1COC	55.5	> 1000	323	15.4	293	–
CC(C)(C)OC(=O)c1cc2c3ccccc3nc-2c[nH]1	–	> 5000	111	0.72	18.9	15
CCOC(=O)c1ncc2c(c1CC)c1ccccc1n2C	–	> 10000	> 1000	> 1000	> 1000	> 1000
CCOC(=O)c1ncc2c(c1COC)c1cc(OCc3cccc4ccccc34)ccc1n2C	730	–	–	–	–	–
CCOC(=O)c1[nH]cc2nc3cc(OC)c(OC)cc3c-2c1CC	–	74.9	3.3	6.2	4	18.7
CCCCCCCCOc1ccc2c(c1)c1c(CC)c(C(=O)OCC)ncc1n2C	> 1000	–	–	–	–	–
COCc1c(C(=O)OC(C)C)ncc2[nH]c3ccc(OCc4ccccc4)cc3c12 [ABECARNIL]	–	> 10000	6	12.4	7.5	15.3
CCOC(=O)c1cc2c(cn1)[nH]c1ccccc12	–	–	–	1.2	–	–
CCOC(=O)c1ncc2c(c1CC)c1cc(OCc3ccccc3)ccc1n2C	> 5000	–	–	–	–	–
CCc1c(C(=O)OC)ncc2[nH]c3cc(OC)c(OC)cc3c12	–	134	1	5.7	4	8.3

SMILES	IC50 [1] [nM]	Ki [2] [nM]	Ki [3] [nM]	Ki [4] [nM]	Ki [5] [nM]	Ki [6] [nM]
CC(C)COc1cc2c(cn1)[nH]c1ccccc12	–	> 10000	1000	24.9	139	124
CCOC(=O)c1[nH]cc2nc3ccc(OCc4ccccc4)cc3c-2c1CC	–	> 10000	67.3	20.8	58.7	78.3
COCc1c(/N=C(/S)OC)[nH]cc2nc3ccc(OCc4ccccc4)cc3c1-2	176	–	–	–	–	–
CCCOc1ccc2c(c1)c1c(COC)c(C(=O)OCC)ncc1n2C	290	–	–	–	–	–
CCOC(=O)c1ncc2[nH]c3ccc(OCc4ccccc4)cc3c2c1COC	–	> 1000	4.5	4.1	6	4.2
CCOC(=O)c1ncc2c(c1CC)c1cc(OCc3cccc4ccccc34)ccc1n2C	> 1000	–	–	–	–	–
CCCOc1cc2c(cn1)[nH]c1ccccc12	–	> 1000	591	5.3	68.8	52.3
c1ccc(COc2cc3c4ccccc4nc-3c[nH]2)cc1	–	> 10000	> 10000	830	> 3000	> 3000
CCOC(=O)c1ncc2[nH]c3ccccc3c2c1COC	–	1150	10.4	0.6	4.8	2.8
CCC(C)Oc1cc2c3ccccc3nc-2c[nH]1 (stereo unspecified)	–	> 10000	> 10000	245	869	818
CCCOc1ccc2[nH]c3cnc(N=C=S)c(COC)c3c2c1	24.7	–	–	–	–	–
Cc1nnc2ccc(-c3cccc(C(F)(F)F)c3)nn12 [CI-218872]	–	> 10000	561	57	1160	1960
COCc1c(N)[nH]cc2nc3ccc(OCc4ccccc4)cc3c1-2	271	–	–	–	–	–
CCCCOc1cc2c(cn1)[nH]c1ccccc12	–	> 1000	1000	36.9	245	194
CCc1c(OC)[nH]cc2nc3cc(OC)c(OC)cc3c1-2	–	> 300	> 300	> 300	> 300	> 300
CCCOc1ccc2[nH]c3cnc(C(=O)OC(C)C)c(COC)c3c2c1	30.8	–	–	–	–	–
CC(C)Oc1cc2c(cn1)[nH]c1ccccc12	–	> 10000	> 10000	283	> 3000	> 3000
